Results taken from ChEMBL document CHEMBL1124262, “Cardiotonic agents. Synthesis and inotropic activity of a series of isoquinolin-3-ol derivatives” (J Med Chem, 1988).

Legend:
[1] = target: Phosphodiesterase 3 (Homo sapiens, UniProt Q14432+Q13370); assay: Inhibition of phosphodiesterase fraction III in anesthetized open chest dogs; type: functional, Canis lupus familiaris; settings: target entry is the homologue from another species
Method in brief: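 Enzyme is dog heart PDE-III, the third DEAE-cellulose fraction eluted at 800 mM sodium acetate. Compounds are tested at 0.01–1000 μM with 0.25 μM cAMP containing [³H]cAMP, in 0.05 M Tris-HCl pH 7.4 with 5 mM MgCl2. The reaction is stopped by heat, then snake venom converts product to adenosine. [³H]adenosine is counted by scintillation after Dowex separation. IC50 comes from ≥2 determinations, each in duplicate.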

[2] = tested on: Canis familiaris; assay: Change in left ventricular pressure of anaesthetized, open chest dogs following 0.875 mg/kg i.v. administration.; type: functional, Canis lupus familiaris, Heart left ventricle; settings: route intravenous
Method in brief: (§1)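 Anesthetized open-chest dogs, one drug per animal. Compound is in DMF diluted to 10% in saline, or given as the HCl salt in saline. It is infused into the femoral vein by pump at 0.58-2.2 mL/min in 3-4 stepwise cumulative doses, each over 5 min after the prior peak. Readings are CF by right-ventricle strain gauge, dP/dtmax by Millar LV catheter, HR by cardiotachometer and MAP from femoral artery, as % change from predrug control.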

[3] = tested on: Canis familiaris; assay: Change in heart rate of anaesthetized, open chest dogs following 0.875 mg/kg i.v. administration.; type: functional, Canis lupus familiaris; settings: route intravenous; method in brief: as §1
[4] = tested on: Canis familiaris; assay: Change in heart contractile force of anaesthetized, open chest dogs following 0.875 mg/kg i.v. administration.; type: functional, Canis lupus familiaris; settings: route intravenous; method in brief: as §1
[5] = tested on: Canis familiaris; assay: Percent change in mean arterial blood pressure (MAP) in anesthetized open chest dogs iv administration at 0.8750 mg/kg; type: functional, Canis lupus familiaris; settings: dose 0.875 mg/kg; method in brief: as §1
[6] = tested on: Canis familiaris; assay: 50% increase in contractile force in one to three anesthetized dogs administered intravenously; type: functional; settings: Canis lupus familiaris, iv
Method in brief: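 Anesthetized dogs (one to three). Compound is infused iv in three to four stepwise increasing doses, each over 5 min once the previous effect has peaked. Contractile force is recorded with a Walton Brodie strain gauge on the right ventricle. The dose (μg/kg) giving a 50% rise over control CF is read from the dose-response curve, graphically (n < 3) or by linear regression (n ≥ 3).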

[7] = tested on: Canis familiaris; assay: Percent change in mean arterial blood pressure (MAP) in anesthetized open chest dogs iv administration at 1.875 mg/kg; type: functional, Canis lupus familiaris; method in brief: as §1
[8] = tested on: Canis familiaris; assay: Percent change in left ventricular pressure (dP/dtmax) in anesthetized dog after iv administration at 1.875 mg/kg; type: functional, Canis lupus familiaris, Heart left ventricle; method in brief: as §1
[9] = tested on: Canis familiaris; assay: Percent change in heart rate (HR) in anesthetized open chest dogs after a iv dose of 1.875 mg/kg; type: functional, Canis lupus familiaris; method in brief: as §1
[10] = tested on: Canis familiaris; assay: Percent increase in contractile force (CF) in anesthetized open-chest dogs iv administration of 1.875 mg/kg; type: functional, Canis lupus familiaris
Method in brief: (§2)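 Anesthetized open-chest dogs. After a right thoracotomy, contractile force was recorded by a Walton Brodie strain gauge sutured to the right ventricle at 100 g baseline tension. Compound was given iv by infusion pump into a femoral vein, one drug per animal, in three to four stepwise increasing doses. Each dose ran over 5 min, starting once the previous dose's effect peaked. Values are % increase over predrug control vs cumulative mg/kg dose.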

[11] = tested on: Canis familiaris; assay: Percent increase in contractile force (CF) in anesthetized open-chest dogs iv administration of 0.050 mg/kg; type: functional, Canis lupus familiaris; settings: dose 0.05 mg/kg; method in brief: as §1
[12] = tested on: Canis familiaris; assay: Percent change in left ventricular pressure (dP/dtmax) in anesthetized dog after iv administration at 0.05 mg/kg; type: functional, Canis lupus familiaris, Heart left ventricle; method in brief: as §1
[13] = tested on: Canis familiaris; assay: Percent change in heart rate (HR) in anesthetized open chest dogs after a iv dose of 0.05 mg/kg; type: functional, Canis lupus familiaris; method in brief: as §1
[14] = tested on: Canis familiaris; assay: Percent change in mean arterial blood pressure (MAP) in anesthetized open chest dogs iv administration at 0.050 mg/kg; type: functional, Canis lupus familiaris; settings: dose 0.05 mg/kg; method in brief: as §1
[15] = tested on: Canis familiaris; assay: Percent change in mean arterial blood pressure (MAP) in anesthetized open chest dogs iv administration at 0.875 mg/kg; type: functional, Canis lupus familiaris; method in brief: as §1
[16] = tested on: Canis familiaris; assay: Percent change in heart rate (HR) in anesthetized open chest dogs after a iv dose of 1 mg/kg; type: functional, Canis lupus familiaris; method in brief: as §1
[17] = tested on: Canis familiaris; assay: Percent change in mean arterial blood pressure (MAP) in anesthetized open chest dogs iv administration at 0.025 mg/kg; type: functional, Canis lupus familiaris; method in brief: as §1
[18] = tested on: Canis familiaris; assay: Percent change in heart rate (HR) in anesthetized open chest dogs after a iv dose of 0.025 mg/kg; type: functional, Canis lupus familiaris; method in brief: as §1
[19] = tested on: Canis familiaris; assay: Percent change in left ventricular pressure (dP/dtmax) in anesthetized dog after iv administration at 0.025 mg/kg; type: functional, Canis lupus familiaris, Heart left ventricle; method in brief: as §1
[20] = tested on: Canis familiaris; assay: Percent increase in left ventricular pressure (dP/dtmax) of anesthetized dog after id administration at 1 mg/kg; type: functional, Canis lupus familiaris, Heart left ventricle; settings: route intraduodenal
Method in brief: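 Anesthetized open-chest dogs. Left ventricular pressure was measured by Millar catheter and dP/dtmax derived. Compound was given as a 10-mL bolus into the duodenum through a catheter placed 2 cm distal to the pylorus via flank incision. Dissolved in DMF diluted to 10% in saline, or as HCl salt in saline. Response is % change over predrug control, monitored continuously.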

[21] = tested on: Canis familiaris; assay: Percent change in mean arterial blood pressure (MAP) in anesthetized open chest dogs iv administration at 1 mg/kg; type: functional, Canis lupus familiaris; method in brief: as §1
[22] = tested on: Canis familiaris; assay: Percent increase in contractile force (CF) in anesthetized open-chest dogs iv administration of 0.025 mg/kg; type: functional, Canis lupus familiaris; method in brief: as §1
[23] = tested on: Canis familiaris; assay: Contractile force in anesthetized open chest dogs id administration at 1.00 mg/kg; type: functional, Canis lupus familiaris; settings: route intraduodenal
Method in brief: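 Anesthetized open-chest dogs. A 10-mL bolus is injected into the duodenum through a catheter placed 2 cm distal to the pylorus. Contractile force is measured with a Walton Brodie strain gauge sutured to the right ventricle, at a baseline tension of 100 g, and monitored continuously. Results are given as % increase from predrug control against cumulative dose.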

[24] = tested on: Canis familiaris; assay: Percent change in mean arterial blood pressure (MAP) in anesthetized open chest dogs iv administration at 0.3750 mg/kg; type: functional, Canis lupus familiaris; settings: dose 0.375 mg/kg; method in brief: as §1
[25] = tested on: Canis familiaris; assay: Percent change in heart rate (HR) in anesthetized open chest dogs after a iv dose of 0.375 mg/kg; type: functional, Canis lupus familiaris; method in brief: as §1
[26] = tested on: Canis familiaris; assay: Percent increase in contractile force (CF) in anesthetized open-chest dogs iv administration of 0.375 mg/kg; type: functional, Canis lupus familiaris; method in brief: as §2
[27] = tested on: Canis familiaris; assay: Percent change in left ventricular pressure (dP/dtmax) in anesthetized dog after iv administration at 0.375 mg/kg; type: functional, Canis lupus familiaris, Heart left ventricle; method in brief: as §1

Row | IC50 [1] | Compound | Increase [2] | Change [3] | Increase [4] | Change [5] | ED50 [6] | also measured
1 | 10 µM | Br.COc1cc2c(C)nc(O)c(Br)c2cc1OC | 25% | 26% | 128% | -40% | 0.185 mg/kg | 
2 | 62 µM | COc1cc2c(C)nc(O)c(Cl)c2cc1OC | 88% | 29% | 89% | 1% | 0.12 mg/kg | 
3 | 37 µM | CCCCOc1cc2c(C)nc(O)cc2cc1OC | 58% | 26% | 182% | -18% | 0.13 mg/kg | 
4 |  | COc1cc2c(C)nc(O)c(CCC(=O)N(C)C)c2cc1OC |  |  |  |  |  | Change [7]: -14%; Increase [8]: -5%; Change [9]: -2%; Increase [10]: 16%
5 |  | COc1ccc2c(C)nc(O)cc2c1OC |  |  | 28% |  |  | Change [7]: 1%; Increase [8]: 13%; Change [9]: 3%
6 |  | CCc1nc(O)c(CCC(=O)OC)c2cc(OC)c(OC)cc12 | 33% | 10% | 47% | -3% |  | 
7 |  | CCCc1nc(O)c(CCC(=O)OC)c2cc(OC)c(OC)cc12 |  | 2% |  |  |  | Change [7]: -4%; Increase [8]: 19%; Increase [10]: 17%
8 | 7 µM | COc1cc2c(C)nc(O)c(C(C)C)c2cc1OC |  |  |  |  | 0.025 mg/kg | Increase [11]: 76%; Increase [12]: 54%; Change [13]: 6%; Change [14]: -5%
9 |  | COc1cc2c(C)nc(O)c(CCC(N)=O)c2cc1OC |  |  |  |  |  | Change [7]: -9%; Increase [8]: 29%; Change [9]: 11%; Increase [10]: 49%
10 | 2 µM | CCOc1cc2c(C)nc(O)c(CC)c2cc1OC | 6% | 26% | 118% | -46% | 0.02 mg/kg | 
11 |  | COc1cc2cc(O)nc(C)c2c(OC)c1OC | 45% | 13% | 76% |  |  | Change [15]: -2%
12 |  | CCOc1cc2c(C)nc(O)cc2cc1OC | 88% | 22% | 197% |  |  | Change [15]: -10%
13 | 2 µM | CCc1c(O)nc(C)c2cc(OC)c(OC)cc12 |  |  |  |  | 0.012 mg/kg | Change [16]: 22%; Change [17]: -12%; Change [18]: 13%; Increase [19]: 98%; Increase [20]: 92%; Change [21]: -22%; Increase [22]: 143%; Increase [23]: 132%
14 |  | COC(=O)Cc1c(O)nc(C)c2cc(OC)c(OC)cc12 | 28% | 6% | 42% | -1% |  | 
15 |  | CCOC(=O)CCc1c(O)nc(C)c2cc(OC)c(OC)cc12 | 20% | 8% | 60% | -4% |  | 
16 |  | COc1cc2c(C)nc(O)c(CC(C)C)c2cc1OC |  |  |  |  |  | Change [7]: -6%; Increase [8]: 25%; Change [9]: 10%; Increase [10]: 39%
17 |  | COC(=O)Oc1cc2cc(OC)c(OC)cc2c(C)n1 |  |  |  |  |  | Change [24]: -8%; Change [25]: 19%; Increase [26]: 119%; Increase [27]: 66%
